Test results taken from the EternaBench riboswitch data.

Tested on: MS2 coat protein
Test: apparent Kd, MS2 coat protein; higher = weaker binding; RNA-MaP array; FMN 200 µM where present
Outline: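 Binding was read on Illumina sequencing-chip clusters where stalled E. coli RNA polymerase had transcribed each design. A titration of SNAP-549-labelled MS2 coat protein began at 0.7 or 1.5 nM and doubled to 3 µM, once without ligand and once with constant ligand, in 100 mM Tris-HCl pH 7.5, 80 mM KCl, 4 mM MgCl2, BSA, DTT, yeast tRNA and Tween-20. The apparent Kd is the median of filtered per-cluster binding-curve fits, based on green signal normalised to red-channel RNA signal and control-cluster median Fmax.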

[1] = designed as: OFF switch for flavin mononucleotide, no ligand
[2] = ligand present: flavin mononucleotide, designed as: OFF switch for flavin mononucleotide
[3] = designed as: ON switch for flavin mononucleotide, no ligand
[4] = ligand present: flavin mononucleotide, designed as: ON switch for flavin mononucleotide

Sequence | apparent Kd [1] | apparent Kd [2] | apparent Kd [3] | apparent Kd [4]
CCAAACGGAGGAUAUACAAAUUAAGGAAAAAAACGCGAAAAACAUGAGGAUCACCCAUGUAGAAGGCCGAAAAA | 19.3 nM | 17.9 nM | – | –
UUACCUCAUGAGAAGGACAUGAGGAUCACCCAUGUAGGAUAUCGUGGGAGACUGGUAUUGAAUCUUCGGAUUCAAUACCUGUCU | – | – | 454 nM | 27.9 nM
UGGUACAUGAGGAUCACCCAUGUAAGAGCCCUCAUGCGAUGUAGAAGGAUAAUGCGAGUAGUGCUAUAGGAUAUACAUGAGUUU | 225 nM | 207 nM | – | –
UUCAAGGAAGGAUAUCUCGGCCCGGACAUGAGGAUCACCCAUGUUGUUUUUAGAUUCGUGAGAGAAGGUCUUAUAU | 38.8 nM | 26.5 nM | – | –
UUGGUUGUCGUAGGAUAUGUAGGAUAUUCCUACAUGAGGAUCACCCAUGUUCGCAUGGAAGAAGGACAGAAUGACGAUGACCAG | – | – | 1110 nM | 27.1 nM
AGGUGUAGAGGAUAUUUAUUCUUCCACAUGAGGAUCACCCAUGUCCCGGUCACCAGGGACGGAGAAGGCUACACCA | 77 nM | 88.3 nM | – | –
AAACAGGGAGGAUAUACAUGAGGAUCACCCAUGUUCGAGCGUCCUUGAACUACCUCAGGUAGAAGGCCCUAAUU | 372 nM | 112 nM | – | –
GAGGCACAUGAGGAUCACCCAUGUGGGUAUAACAUAGGAUAUCACCAACAAAAUACCCGGUGAGAAGGAUGAUGCC | – | – | 217 nM | 113 nM
GAUUAACAUGAGGAUCACCCAUGUCGUUAAAUGGGAGGAUAUACGUGGACCGUAGUCCGCGUAGAAGGCCUAAUUG | – | – | 144 nM | 29.2 nM
GCACGAGACUAAGGAUAUGGAGUGUCUACAUUAAACAUGAGGAUCACCCAUGUAAAGAGUACGAUUCAGAAGGUAGAGACGUGC | – | – | 51.5 nM | 23.5 nM
UCGAGGUCAGGAUAUACAUGAGGAUCACCCAUGUGGAAGUAAGGUAGGAGAAGAGUAGGUAGAAGGGACGAGAG | 42.6 nM | 35.7 nM | – | –
UGCCGUGUACAGAAGGGCGACAUGAGGAUCACCCAUGUCUCCUUGUUGGUCGUAGGAUAUGUACCGUGGCUCUCACCUGUGGGA | 5.57 nM | 6.95 nM | – | –
CGAUAGGACAGAGGAUAUACGUGCUAGAGAUACUAGCAAAAUUUCCUCACAUGAGGAUCACCCAUGUAGAAGGCUGUCCUAUCG | 15.6 nM | 439 nM | – | –
GUAGCUAUCGGAGGAUAUUCAUGAUACAUGAGGAUCACCCAUGUUAAAUUGGGAGAAGGCCGAUAGCUACAAGAGCGAAAGCUC | – | – | 14.8 nM | 5.54 nM
AGUGUCAUCGAGAAGGCCUCAACAUGAGGAUCACCCAUGUUGAAAAGUGGGAGGAUAUCGAUGAUACAGCUACGUUUCGUAGCA | – | – | 9.79 nM | 4.98 nM
CCAGCGAGUGUGAGGAUAUGCUGGUCCUUGGAUCAGCAGAAGGCACAUGAGGAUCACCCAUGUGAGGACGUUGG | 28.2 nM | 248 nM | – | –
GUGGCUCCCACAGGAUAUCCACAUGAGGAUCACCCAUGUCUAAUUAACAAAGGAGAAGGGUGGGACAAUUCUGGUGACUGAGAA | – | – | 30.1 nM | 4.89 nM
UACCUGAGGCAAAGCUUUAGGUAUACAUGAGGAUCACCCAUGUAGGAUAUGGUAGGCUUUGCUUACCAGAAGGACAUGUUAAUA | 17.3 nM | 56.3 nM | – | –
AAAUGCCUGUCGAUGCUCGACAUGAGGAUCACCCAUGUAUGGCAGGAUAUGCAGAACUGACUCGUGCAGAAGGGCUAUACCUAA | 8.06 nM | 24.7 nM | – | –
AAACCACAUGAGGAUCACCCAUGUGAUAAAAGCAUAGGAUAUCUGGAUGUGAGAGGCGGCAGAGAAGGAUGCACGC | – | – | 61.5 nM | 53.9 nM
CGGGUGGUCCUCCGGGAUUGGACACAGGAUAUCCGCGAAAACAUGAGGAUCACCCAUGUAUAUGAGGAGAAGGGUGGACGAAGA | – | – | 56.2 nM | 15.6 nM

Sequence | apparent Kd [1] | apparent Kd [2] | apparent Kd [3] | apparent Kd [4]
UUUUAGUCAGGAUAUCGUUAAUUUAAUUGUUUGUAUUAGUUCGAGAAGGGACAUGAGGAUCACCCAUGUAUUUU | 33.5 nM | 43 nM | – | –
UGUCGGAGCAGAGGAUAUACAUGAGGAUCACCCAUGUAAAUGAAAGAUAAGCUGGAAACAGCAAUGUAGAAGGCUGCUCCGACA | 18.4 nM | 88 nM | – | –
UUAUUAUAUGAAGGAUAUACUUAACAUGAGGAUCACCCAUGUGGUGUUGUGAGUGAGUGAGUUUAGUAGAAGGUCAAUUCUUUU | 425 nM | 623 nM | – | –
UGUGUGUGAGGAUAUACAUGAGGAUCACCCAUGUAGCGCGCGCGUAUUCGUGUGUGUUGUAGAAGGCGCGCGCG | 33 nM | 30.5 nM | – | –
CGAGGUGGAGUGAGGAUAUCGUGUUCGAAAGAACGUGAGAAGGCACAUGAGGAUCACCCAUGUGAUCCUGCUCG | 105 nM | 360 nM | – | –
CUAUCGAGGUAACUCGCUAUCACACCAGAAGGGACGGAGGCACAUGAGGAUCACCCAUGUCCUAGUCAGGAUAUGGGUGAGUAG | – | – | 17.6 nM | 5.07 nM
GUGGAGUACGUAGGAUAUGUAGGAUAUUCCUACAUGAGGAUCACCCAUGUAAGCAUGGAAGAAGGACAGAAGGACGUGCUCCAG | – | – | 231 nM | 12.1 nM
UCAGUAGAGUCAGGAUAUACCGAAAAGAAUCCUCACAUGAGGAUCACCCAUGUAGAAGGGACUCUACUGUAAGUCGGAAACGAC | 91.8 nM | 868 nM | – | –
GGAUAACAUGAGGAUCACCCAUGUACAUGGGUACAAGGAUAUGUAAAAUAAAACAAACAAACAGAAGGUGUAAAAA | – | – | 708 nM | 1450 nM
UGGUCAUGAUCAGGAUAUUAACAUGGGCUACAUUGAGAAGGGAUAGUGAGAUACGAACUGAACGACAUGAGGAUCACCCAUGUA | – | – | 59.7 nM | 44 nM
CAGGUAGCUACAGGAUAUACACAGCUCAGUAAACUGAGCAAAAGAUCUACAUGAGGAUCACCCAUGUAGAAGGGUAGCUGCCUG | 17.1 nM | 18.2 nM | – | –
CUCGCAGUAAUAGGAUAUCCACAUCCGUGGCCUGUGUGUGACUUAACAUGAGGAUCACCCAUGUUGGAGAAGGAUUACUCAAUA | 728 nM | 178 nM | – | –
AAACAAACAACGCAGGAUAUGCAAAAACCCACAUGAGGAUCACCCAUGUCCCAACAACAAACAAAGCAGAAGGGCGAACAAACAAA | – | – | 105 nM | 55.4 nM
GCCAUCGCAUGAGGAUAUGGCACCGUUUCGGUGCCAGAAGGCAUGUCAUAAGACAUGAGGAUCACCCAUGUGGUUAAGAUGGCA | – | – | 865 nM | 50.9 nM
AUAUCUCUGUAAGGAUAUAGAUGGUGUAAGCCUCCGACAUGAGGAUCACCCAUGUUAUAUGUUGUCUAGAAGGUACAGUGUCGG | – | – | 1110 nM | 898 nM
CGCUCAAUUCUUUAGGUUAGAAUCAGAAGGCGUAACAUGAGGAUCACCCAUGUAUAGAAGUGUAACGAGGAUAUGAAUUGAGCG | 8.86 nM | 8.25 nM | – | –
UAUGAGCGAGGAUAUGCUUGGGACGUCGUUCUUGCGGCGAGACAUGAGGAUCACCCAUGUAGAAGGCGCGAGCG | 18.4 nM | 18.5 nM | – | –
UCCUUCUGUUGAGGAUAUGUAAGACAGCGGCUGCUAUUACGGCACGCUGAUACAGAAGGCAACAUGAGGAUCACCCAUGUUCAA | 24.1 nM | 189 nM | – | –
CCCUGAGACCGGUUAAUUGGCUGAUAGGAUAUCCUCGGACAUGAGGAUCACCCAUGUUAACUAUUGGAGAAGGGUCAGCGAAAG | – | – | 448 nM | 216 nM
GUCAUGUUAGGAUAUCUAACAUGUGACUUCGGUCACUGUCCAGAGAAGGAACAUGAGGAUCACCCAUGUUGGAC | 14.7 nM | 15.9 nM | – | –
GUAGUUAGUAGAGGAUAUUAGUAUGUGUAAUAUUGAGAAGGUUACAUGAGGAUCACCCAUGUGAUCAAUCACUGUUAAGGUUGC | 6.48 nM | 6.71 nM | – | –
